Results as given in BindingDB's records for doi:10.1021/acs.jmedchem.9b01065 (Colorado State University, 2019).

Tests used:
[1] = molecular target: T1, DNA topoisomerase 2-alpha (Homo sapiens, UniProt P11388); assay: Inhibition of topoisomerase 2alpha in human SW620 organoids transfected with VimPro-GFP reporter assessed as reversion of epithelial-mesenchymal transition by measuring reduction in vimentin expression after 72 hrs by Hoechst 33342 staining based GFP reporter gene assay
In short: (§1)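 SW620 cells stably carrying VimPro-GFP or EcadPro-mCherry (puromycin selected) grown as organoids and dosed 72 h. Stained with 16 μM Hoechst 33342 for 1 h and imaged as 15 z-layers, 26.5 μm apart. Nuclei segmented and GFP- or mCherry-positive cells counted above background thresholds. Percent positive cells normalised to DMSO.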

[2] = molecular target: T1, DNA topoisomerase 2-alpha; assay: Inhibition of topoisomerase 2alpha in human SW620 organoids transfected with EcadPro-RFP reporter assessed as reversion of epithelial-mesenchymal transition by measuring increase in E-cadherin expression after 72 hrs by Hoechst 33342 staining based mCherryRFP reporter gene assay; in short: as §1

T1 sequence (P11388 whole entry): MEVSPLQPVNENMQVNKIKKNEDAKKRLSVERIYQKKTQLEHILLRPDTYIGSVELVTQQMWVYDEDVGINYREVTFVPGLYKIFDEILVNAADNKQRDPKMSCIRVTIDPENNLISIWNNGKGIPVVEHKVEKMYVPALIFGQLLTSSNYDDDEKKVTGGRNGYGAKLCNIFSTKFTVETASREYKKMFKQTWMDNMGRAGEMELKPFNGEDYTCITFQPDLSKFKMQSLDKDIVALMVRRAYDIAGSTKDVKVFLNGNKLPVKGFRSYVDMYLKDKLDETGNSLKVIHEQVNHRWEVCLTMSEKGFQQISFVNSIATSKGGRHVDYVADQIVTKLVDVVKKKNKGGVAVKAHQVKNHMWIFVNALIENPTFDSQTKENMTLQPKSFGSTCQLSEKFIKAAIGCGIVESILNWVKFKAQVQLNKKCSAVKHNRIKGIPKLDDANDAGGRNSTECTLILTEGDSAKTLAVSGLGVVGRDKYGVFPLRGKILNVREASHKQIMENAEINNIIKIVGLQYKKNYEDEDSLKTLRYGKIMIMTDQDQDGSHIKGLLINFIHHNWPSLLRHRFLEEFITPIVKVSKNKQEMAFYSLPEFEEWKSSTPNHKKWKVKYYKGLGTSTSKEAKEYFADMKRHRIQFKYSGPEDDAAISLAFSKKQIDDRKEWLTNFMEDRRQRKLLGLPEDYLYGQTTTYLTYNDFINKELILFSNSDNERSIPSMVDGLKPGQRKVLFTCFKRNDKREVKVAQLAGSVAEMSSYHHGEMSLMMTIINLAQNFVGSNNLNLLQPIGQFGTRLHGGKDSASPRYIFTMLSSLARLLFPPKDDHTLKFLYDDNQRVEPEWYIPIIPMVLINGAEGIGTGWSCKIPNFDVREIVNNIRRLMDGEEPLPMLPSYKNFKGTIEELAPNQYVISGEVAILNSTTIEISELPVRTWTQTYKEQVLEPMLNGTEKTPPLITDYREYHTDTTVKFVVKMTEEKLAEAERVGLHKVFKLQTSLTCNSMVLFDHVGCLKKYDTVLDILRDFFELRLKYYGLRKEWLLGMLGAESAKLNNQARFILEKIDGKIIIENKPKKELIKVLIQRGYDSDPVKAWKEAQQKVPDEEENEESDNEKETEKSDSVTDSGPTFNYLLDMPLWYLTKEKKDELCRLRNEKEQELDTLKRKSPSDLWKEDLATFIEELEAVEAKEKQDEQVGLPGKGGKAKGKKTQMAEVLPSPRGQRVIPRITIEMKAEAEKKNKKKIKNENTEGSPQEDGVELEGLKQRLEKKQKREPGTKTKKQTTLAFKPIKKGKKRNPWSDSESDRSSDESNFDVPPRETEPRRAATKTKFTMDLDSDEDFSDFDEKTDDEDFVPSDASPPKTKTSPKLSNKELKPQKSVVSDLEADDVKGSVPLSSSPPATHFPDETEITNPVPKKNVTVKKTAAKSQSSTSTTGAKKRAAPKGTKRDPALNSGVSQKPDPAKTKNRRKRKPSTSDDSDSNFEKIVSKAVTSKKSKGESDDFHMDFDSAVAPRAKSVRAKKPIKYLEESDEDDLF

Row | Structure (SMILES) | EC50 [1] | EC50 [2]
1 | COc1cc(NC(C)=O)c(O)c2nccc(-c3ccccc3NC(=O)c3ccccc3)c12 | 4 µM | 9 µM
2 | CC(C)(C)C(=O)Nc1ccc2c(-c3ccccc3)ccnc2c1O | 4.7 µM | 3.1 µM
3 | CC(=O)Nc1ccc2c(-c3ccoc3)ccnc2c1O | 1.7 µM | 3.4 µM
4 | CC(=O)Nc1ccc2c(-c3cc(F)ccc3O)ccnc2c1O | 1.2 µM | 1.6 µM
5 | O=C(CCN1CCOCC1)Nc1ccc2c(-c3cc(F)ccc3O)ccnc2c1O | 1.9 µM | 1.2 µM
6 | O=C(CCN1CCOCC1)Nc1ccc2c(-c3cc4ccccc4o3)ccnc2c1O | 2.4 µM | 3 µM
7 | O=C(CN1CCOCC1)Nc1ccc2c(-c3cc4ccccc4o3)ccnc2c1O | 1 µM | 3.3 µM
8 | CC(=O)Nc1ccc(-c2ccnc3c(O)c(NC(C)=O)ccc23)cc1 | 9.5 µM | 5.5 µM
9 | CC(=O)Nc1ccc2c(-c3cccs3)ccnc2c1O | 1.2 µM | 1.1 µM
10 | CC(=O)Nc1ccc2c(-c3cc4ccccc4o3)ccnc2c1O | 3.5 µM | 5.4 µM
